Source: ChEMBL document CHEMBL2434842, “Approaches to protozoan drug discovery: phenotypic screening” (J Med Chem, 2013)
Structures can show the parent of a compound that is named as a salt. Values belong to the compound of their own block, whether it stands above or below them.

What was measured:
Plasmodium falciparum [1] = assay: Antimalarial activity against asexual stage of Plasmodium falciparum 3D7 after 72 hrs by image-based HTS assay; type: functional, organism-based; details: 3D7, 72 h
Plasmodium falciparum [2] = assay: Antimalarial activity against late (4 to 5) gametocytic stage of Plasmodium falciparum after 72 hrs by image-based HTS assay; type: functional, organism-based
Outline: (§1)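 P. falciparum early (I–III) or late (IV–V) gametocytes from the authors' large-scale synchronized culture. Exposed to compound in dose response for 72 h. Activity read in an image-based assay. IC50 from duplicate or triplicate points, n ≥ 2, reported as mean ± SD.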

Plasmodium falciparum [3] = assay: Antimalarial activity against early (1 to 3) gametocytic stage of Plasmodium falciparum after 72 hrs by image-based HTS assay; type: functional, organism-based; outline: as §1
[4] = Selectivity ratio of cytotoxic activity against mouse NIH/3T3 cells to antitrypanosomal activity against amastigote stage of Trypanosoma cruzi
Trypanosoma cruzi = assay: Antitrypanosomal activity against amastigote stage of Trypanosoma cruzi infected in mouse NIH/3T3 cells after 48 hrs by Hoechst staining assay; type: functional, organism-based; details: NIH3T3, 48 h
Plasmodium falciparum [5] = assay: Antimalarial activity against late (4 to 5) gametocytic stage of Plasmodium falciparum at 100 uM after 72 hrs by image-based HTS assay relative to control; type: functional
Outline: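 Image-based assay on late-stage (IV–V) P. falciparum gametocytes taken from large-scale production of pure synchronized gametocytes. Compound exposure was 72 h in dose response, with duplicate or triplicate points per concentration and n ≥ 2 independent runs.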

[6] = test system: Trypanosoma brucei brucei; assay: Antitrypanosomal activity against bloodstream form of Trypanosoma brucei brucei 427 after 3 days by Alamar Blue assay; type: functional, organism-based; details: Trypanosoma brucei, 427, 72 h
[7] = test system: Trypanosoma brucei brucei; assay: Trypanocidal activity against Trypanosoma brucei brucei by Alamar Blue assay; type: functional, organism-based
Plasmodium falciparum [8] = assay: Antimalarial activity against late (4 to 5) gametocytic stage of Plasmodium falciparum at 120 uM after 72 hrs by image-based HTS assay relative to control; type: functional
Plasmodium falciparum [9] = assay: Antimalarial activity against early (1 to 3) gametocytic stage of Plasmodium falciparum at 120 uM after 72 hrs by image-based HTS assay relative to control; type: functional

Compound: CCN(CC)Cc1cc(Nc2ccnc3cc(Cl)ccc23)ccc1O
IC50 (Plasmodium falciparum [1]): 28 nM
IC50 (Plasmodium falciparum [2]): 4490 nM
IC50 (Plasmodium falciparum [3]): 159 nM

IC50 (Plasmodium falciparum [1]): 200 nM
IC50 (Plasmodium falciparum [3]): 220 nM
Compound: O[C@@H](c1cc(C(F)(F)F)nc2c(C(F)(F)F)cccc12)[C@H]1CCCCN1 (relative stereo) [(S,R)-MEFLOQUINE]

Compound: C[C@H]1[C@@H](O)O[C@@H]2O[C@@]3(C)CC[C@H]4[C@H](C)CC[C@@H]1[C@@]24OO3 [ARTENIMOL]
IC50 (Plasmodium falciparum [1]): 0.7 nM

Compound: C[C@H]1[C@H](OC(=O)CCC(=O)O)O[C@@H]2O[C@@]3(C)CC[C@H]4[C@H](C)CC[C@@H]1[C@@]24OO3 [ARTESUNATE]
IC50 (Plasmodium falciparum [2]): 3.43 nM

Compound: c1ccc(-c2ccc(C(c3ccccc3)n3ccnc3)cc2)cc1 (stereo unspecified) [BIFONAZOLE]
selectivity ratio ([4]; NIH/3T3 cells): > 91.6
IC50 (Trypanosoma cruzi): 204 nM

Compound: CCN(CC)CCCC(C)Nc1ccnc2cc(Cl)ccc12 (stereo unspecified) [CHLOROQUINE]
inhibition at 100 µM (Plasmodium falciparum [5]): 100%

IC50 (Trypanosoma cruzi): 187 nM
Compound: Clc1ccccc1C(c1ccccc1)(c1ccccc1)n1ccnc1 [CLOTRIMAZOLE]
selectivity ratio ([4]; NIH/3T3 cells): > 87.2

IC50 [6]: 1.14 nM
Compound: C/C=C/C[C@@H](C)[C@@H](O)[C@H]1C(=O)N[C@@H](CC)C(=O)N(C)CC(=O)N(C)[C@@H](CC(C)C)C(=O)N[C@@H](C(C)C)C(=O)N(C)[C@@H](CC(C)C)C(=O)N[C@@H](C)C(=O)N[C@H](C)C(=O)N(C)[C@@H](CC(C)C)C(=O)N(C)[C@@H](CC(C)C)C(=O)N(C)[C@@H](C(C)C)C(=O)N1C [CYCLOSPORINE]

IC50 (Plasmodium falciparum [1]): 2.2 nM
IC50 (Plasmodium falciparum [2]): 0.7 nM
Compound: CC[C@H](C)[C@H](NC(=O)[C@H]([C@@H](C)CC)N(C)C(C)=O)C(=O)N[C@H](C(=O)N[C@@H](CC(C)C)C(=O)[C@@]1(C)CO1)[C@@H](C)O [EPOXOMYCIN]

Compound: CC(=O)N1CCN(c2ccc(OCC3COC(Cn4ccnc4)(c4ccc(Cl)cc4Cl)O3)cc2)CC1 (stereo unspecified) [KETOCONAZOLE]
selectivity ratio ([4]; NIH/3T3 cells): > 853
IC50 (Trypanosoma cruzi): 22.7 nM

IC50 (Trypanosoma cruzi): 67.1 nM
Compound: N#C/C(=C1/SCC(c2ccccc2Cl)S1)n1ccnc1 (stereo unspecified) [LANOCONAZOLE]
selectivity ratio ([4]; NIH/3T3 cells): 306

IC50 [6]: 940 nM
Compound: CC[C@H](C)C(=O)O[C@H]1CCC=C2C=C[C@H](C)[C@H](CC[C@@H]3C[C@@H](O)CC(=O)O3)[C@H]21 [MEVASTATIN]

Compound: Clc1ccc(COC(Cn2ccnc2)c2ccc(Cl)cc2Cl)c(Cl)c1 (stereo unspecified) [MICONAZOLE NITRATE]
selectivity ratio ([4]; nih/3t3): > 19.5
IC50 (Trypanosoma cruzi): 826 nM

Compound: CO[C@@]12[C@H](COC(N)=O)C3=C(C(=O)C(C)=C(N)C3=O)N1C[C@@H]1N[C@@H]12 [MITOMYCIN]
IC50 [7]: 1000 nM

Compound: O=C1c2c(O)ccc(O)c2C(=O)c2c(NCCNCCO)ccc(NCCNCCO)c21 [MITOXANTRONE HYDROCHLORIDE]
IC50 [6]: 2.4 nM
IC50 [7]: 1000 nM

Compound: Clc1ccc(CO/N=C(\Cn2ccnc2)c2ccc(Cl)cc2Cl)c(Cl)c1 [OXICONAZOLE NITRATE]
selectivity ratio ([4]; nih/3t3): > 46.3
IC50 (Trypanosoma cruzi): 388 nM

Compound: CC(=O)O[C@H]1C(=O)[C@@]2(C)[C@H]([C@H](OC(=O)c3ccccc3)[C@]3(O)C[C@H](OC(=O)[C@H](O)[C@@H](NC(=O)c4ccccc4)c4ccccc4)C(C)=C1C3(C)C)[C@]1(OC(C)=O)CO[C@@H]1C[C@@H]2O [PACLITAXEL]
IC50 [7]: 1000 nM

Compound: COc1cc(NC(C)CCCN)c2ncccc2c1 (stereo unspecified) [PRIMAQUINE]
inhibition at 120 µM (Plasmodium falciparum [8]): 40%
IC50 (Plasmodium falciparum [1]): 6090 nM
IC50 (Plasmodium falciparum [3]): 5860 nM

IC50 (Plasmodium falciparum [1]): 64 nM
IC50 (Plasmodium falciparum [2]): 46 nM
IC50 (Plasmodium falciparum [3]): 137 nM
Compound: COc1ccc(C[C@H](N)C(=O)N[C@H]2[C@@H](O)[C@H](n3cnc4c(N(C)C)ncnc43)O[C@@H]2CO)cc1 [PUROMYCIN]

Compound: CCc1nc(N)nc(N)c1-c1ccc(Cl)cc1 [PYRIMETHAMINE]
inhibition at 120 µM (Plasmodium falciparum [9]): 40%
inhibition at 120 µM (Plasmodium falciparum [8]): 100%
IC50 (Plasmodium falciparum [1]): 14 nM

IC50 (Plasmodium falciparum [1]): 46 nM
IC50 (Plasmodium falciparum [2]): 1300 nM
IC50 (Plasmodium falciparum [3]): 131 nM
Compound: COc1ccc2nc3cc(Cl)ccc3c(Nc3cc(CN4CCCC4)c(O)c(CN4CCCC4)c3)c2n1 [PYRONARIDINE]

IC50 (Plasmodium falciparum [1]): 1070 nM
IC50 (Plasmodium falciparum [2]): 3370 nM
Compound: COc1cc(C)c2c(Oc3cccc(C(F)(F)F)c3)c(OC)cc(NC(C)CCCN)c2n1 (stereo unspecified) [TAFENOQUINE]

IC50 [6]: 94 nM
Compound: CC[C@]1(O)C[C@@H]2CN(CCc3c([nH]c4ccccc34)[C@@](C(=O)OC)(c3cc4c(cc3OC)N(C)[C@H]3[C@@](O)(C(=O)OC)[C@H](OC(C)=O)[C@]5(CC)C=CCN6CC[C@]43[C@@H]65)C2)C1 [VINBLASTINE]

IC50 [6]: 30 nM
Compound: CC[C@]1(O)C[C@H]2CN(CCc3c([nH]c4ccccc34)[C@@](C(=O)OC)(c3cc4c(cc3OC)N(C=O)[C@H]3[C@@](O)(C(=O)OC)[C@H](OC(C)=O)[C@]5(CC)C=CCN6CC[C@]43[C@@H]65)C2)C1 [VINCRISTINE]

Compound: C[C@@H](c1ncncc1F)[C@](O)(Cn1cncn1)c1ccc(F)cc1F [VORICONAZOLE]
selectivity ratio ([4]; NIH/3T3 cells): 212
IC50 (Trypanosoma cruzi): 96.5 nM
